Assay results reported in ChEMBL document CHEMBL1159311, “Antiinflammatory constituents of Celastrus orbiculatus inhibit the NF-kappaB activation and NO production” (J Nat Prod, 2002).

What was measured:
RAW264.7 [1] = assay: Antiinflammatory activity against mouse RAW264.7 cells assessed as inhibition of LPS-induced NF-kappaB activation […] assessed after 24 hrs by SEAP reporter gene assay; assay type: functional, cell-based
Procedure, shortened: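 RAW264.7 cells stably carrying a plasmid with eight κB elements driving SEAP were seeded at 5 × 10^4 cells/well and held 3 h at 37 °C. Cells then received test compounds at various concentrations together with LPS (1 µg/mL) for 24 h. Supernatant was heated 65 °C for 5 min, then mixed with 2× SEAP buffer (2 M diethanolamine, 1 mM MgCl2, 20 mM L-homoarginine) for 10 min at 37 °C. p-Nitrophenyl phosphate substrate was added, incubated at 37 °C, and A405 read. Dose-response IC50 reported.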

RAW264.7 [2] = assay: Antiinflammatory activity against mouse RAW264.7 cells assessed as inhibition of LPS-induced NO production […] assessed after 24 hrs by Griess reagent assay; assay type: functional, cell-based
Procedure, shortened: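 RAW264.7 cells were seeded at 1 × 10^5 cells/well and held 3 h. They were then stimulated with LPS (1 µg/mL) for 24 h with or without compound. Supernatant nitrite was measured by Griess reaction: equal volumes of supernatant and reagent (0.1% N-(1-naphthyl)ethylenediamine and 1% sulfanilamide in 5% phosphoric acid, 1:1), absorbance at 570 nm. Values were quantified against a sodium nitrite standard curve. Aminoguanidine served as reference. IC50 reported. Viability was checked by MTT.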

Structure (SMILES) | IC50 (RAW264.7 [1]) [µM] | IC50 (RAW264.7 [2]) [µM]
CC1(C)CCC[C@@]2(C)C1=C(O)C(=O)c1cc(O)c(O)cc12 [CELAPHANOL A] | 18.2 | 32.6
CC1=C(O)C(=O)C=C2C1=CC=C1[C@@]2(C)CC[C@@]2(C)[C@@H]3C[C@](C)(C(=O)O)CC[C@]3(C)CC[C@]12C [CELASTROL] | 0.27 | 0.23
CC(=O)O[C@H]1CC[C@@H](C)[C@]23OC(C)(C)[C@H](C[C@H](OC(=O)c4ccco4)[C@]12C)[C@H]3OC(=O)c1ccco1 [ORBICULIN D] | 36.7 | 43.6
CC(=O)O[C@H]1C[C@@H](C)[C@]23OC(C)(C)[C@H](C[C@H](OC(=O)c4ccccc4)[C@]2(C)[C@H]1OC(C)=O)[C@H]3OC(=O)c1ccccc1 [ORBICULIN A] | > 300 | > 300
N=C(N)NN [PIMAGEDINE] | – | 16.3

Next, values leading:

IC50 (RAW264.7 [1]) [µM] | IC50 (RAW264.7 [2]) [µM] | Structure (SMILES)
> 300 | > 300 | CC(=O)O[C@H]1C[C@@H](C)[C@]23OC(C)(C)[C@H](C[C@H](OC(=O)c4ccccc4)[C@]2(C)[C@H]1OC(C)=O)[C@H]3OC(=O)c1ccco1 [ORBICULIN E]
> 300 | > 300 | CC(=O)O[C@H]1[C@@H](OC(=O)c2ccco2)C[C@@H](C)[C@]23OC(C)(C)[C@H](C[C@H](OC(=O)c4ccccc4)[C@]12C)[C@H]3OC(=O)c1ccco1 [ORBICULIN F]
61.5 | 51.2 | CC(=O)O[C@H]1[C@@H](OC(=O)c2ccco2)C[C@@H](C)[C@]23OC(C)(C)[C@H](C[C@H](OC(=O)c4ccco4)[C@]12C)[C@H]3OC(=O)c1ccco1 [ORBICULIN I]
33.5 | 50.4 | CC(=O)O[C@@H]1[C@@H]2[C@@H](OC(=O)c3ccco3)[C@]3(OC2(C)C)[C@H](C)CC[C@H](OC(C)=O)[C@@]3(C)[C@H]1OC(=O)c1ccco1 [ORBICULIN H]
